Assay: Toxicity liver stage against HepG2, at 10uM
Format: cell-based
Parameters: test concentration 10 uM, cell line HepG2-A16-CD81EGFP
Details: human, HepG2-A16-CD81EGFP cells; read-out: INHIBITION
Procedure, shortened: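 Uninfected HepG2-A16-CD81EGFP cells, 3 × 10^3 per well, 1536-well, plated on prespotted compound at 10 μM final, parasite-free screening media added to match infected plates; puromycin 10 μM positive, DMSO 0.5% negative; run in parallel with 48 h PbLuc assay at 37 °C, 5% CO2; viability by CellTiter-Glo luminescence, normalized to controls.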

Structure (SMILES) | cytotoxicity at 10 µM
Cn1c2ccccc2c2ncn(CCN3CCOCC3)c(=O)c21 | 15.7%
CCC1(CC)Cc2ccccc2-c2nc(NCCO)[nH]c(=O)c21 | -7.17%
Cc1c(CNCc2nn(-c3ccccc3)c3c2CCC3)cc(C#N)n1C | 13.3%
Cc1ccc(NC(=O)Cn2ncc(SCC(N)=O)c(Cl)c2=O)c(F)c1 | -7.21%
O=C(Nc1nc2c(s1)CN(S(=O)(=O)C1CC1)CC2)Nc1ccccc1F | -1.34%
O=C(NCCn1ccc(-c2ccncc2)n1)c1ccc2c(c1)OCO2 | 6.03%
CCN1C[C@H]2CCN(C(=O)c3cc[nH]n3)CC[C@H]2S1(=O)=O | 12.2%
O=C1[C@H]2CN(c3ncccn3)C[C@H]2CN1CC1CC1 | 4.41%
CC(=O)Nc1nc(-c2ccc(F)cc2)c[nH]1 | 2.41%
O=C(NCCN1CCOCC1)c1ccc(-n2ccc3ccccc32)s1 | -1.27%
Cc1cccc(Nc2cccc(C3CCCN(Cc4ncc[nH]4)C3)n2)n1 (centres undefined) | -24.1%
Cc1ccc(S(=O)(=O)N2C[C@H]3C[C@H](NC(=O)c4cc[nH]n4)[C@H]3C2)cc1 | 81.4%
COCCN1C(=O)CO[C@H]2CN(Cc3ccccc3Cl)C[C@@H]21 | -6.55%
CN(CC(=O)NCC(F)(F)F)C(=O)c1ccc(C(=O)OC(C)(C)C)cc1 | 0.68%
CNC(=O)Cc1ccc(NC(=O)NCc2ncc(C)s2)cc1 | 7.34%
CC(Cn1cncn1)NC(=O)NCC(C)(C)c1ccc(F)cc1 (centres undefined) | 13.6%
Cc1csc(C2(NC(=O)NCCN3CCOCC3)CCCC2)n1 | -3.55%
CCCc1ncc(C(=O)N2CCOc3ncccc32)s1 | 11.6%
COCCNc1ccccc1CNC(=O)NCc1ccc(C)s1 | 4.38%
CCc1ccc(C2CCCCCN2C(=O)CNC(=O)C2CC2)o1 (centres undefined) | -7.25%
COc1ccc(CCN(C)CCS(=O)(=O)c2ccc(Cl)cc2)cc1OC | 35.4%
COc1ccc(-n2cnnc2SCC(=O)NC(C)C)cn1 | 14%
Cc1ccc(N2CCCC(NCCS(C)(=O)=O)C2)nn1 (centres undefined) | -5.26%
CN(Cc1ccco1)Cc1ccccc1CNC(=O)c1cnccn1 | 17.1%
CN(C)CCN(Cc1ccc(C(F)(F)F)cc1)C(=O)c1cc[nH]n1 | 3.95%
NS(=O)(=O)N1CCc2ccc(NC(=O)CC(F)(F)F)cc21 | 6.15%
O=C(COc1cccc2c1CCC2=O)NCCc1cccs1 | 0.79%

Structure (SMILES) | cytotoxicity at 10 µM
Fc1ccc(CNCCn2cccn2)c(Cl)c1 | -1.26%
Cc1nc(C)c(C(=O)NCCOc2ccc(C(F)(F)F)cn2)o1 | 2.42%
Cc1ccsc1CNC(=O)Nc1ccn(CCN2CCOCC2)n1 | 8.28%
CCC1CN(C)c2ccccc2CN1C(=O)Nc1ccccc1OC (centres undefined) | -1.87%
O=C(CCc1ccco1)NS(=O)(=O)Cc1ccon1 | 9.99%
Cc1cc(Br)cnc1NCCN1CCC(N(C)C)CC1 | -10.6%
O=C(Nc1ccc(N2CCCC2)nc1)N1CCc2ccccc2C1 | -10.2%
CCOCC(=O)N1C[C@@H]2COC[C@]2(c2nc(C)no2)C1 | -90.9%
O=C(c1cscn1)N1C[C@H]2CCC[C@@]2(COCc2ccccn2)C1 | -103%
CNC(=O)N1CC[C@@H]2CN(Cc3cccc(OC)c3)S(=O)(=O)[C@@H]2CC1 | -108%
c1cc(CN2CCOCC3(CCNCC3)C2)ccn1 | -71%
COc1cc(C(=O)NCc2cc(N3CCOCC3)ncn2)ccn1 | -10.8%
Cn1ncc(N2CCC(CNC3CC(c4ccccc4)C3)CC2)cc1=O (centres undefined) | -2.15%
NC(=O)c1ccc(-n2ccnc2-c2cccc(O)c2)cc1N1CCCC1 | 15.8%
Cc1cc(CC(C)Nc2ncc(C)c(N(C)C)n2)[nH]n1 (centres undefined) | -7.85%
O=C(c1cc(=O)n(-c2ccccc2)[nH]1)N1CCOC(C(F)(F)F)C1 (centres undefined) | 3.32%
C/C=C(\C)CN1C[C@H](NC(=O)CCOC)[C@@H](c2ccc(C)o2)C1 | 7.06%
COc1cccc(CC(=O)N2CCc3ncnc(NCCO)c3CC2)c1 | -4.12%
CCCn1nc(C)c(CN2CC3(CCOC3)CCC2=O)c1C (centres undefined) | 4.28%
CN1CCC(Cc2nc(-c3ccnn3C)n(Cc3ccccc3)n2)CC1 | 44.1%
c1cc(CN2CCC(c3nnc4n3CCCCC4)CC2)c2nonc2c1 | -1.08%
CC(C)c1nccn1C(C)C(=O)N1CCN(c2ccccc2Cl)CC1 (centres undefined) | 3.54%
COc1coc(CN2CCCC(CCc3ccc(F)c(F)c3)C2)cc1=O (centres undefined) | 1.95%
Cc1cccc(N2CCC(N3CCC4(CN(C)C(=O)O4)C3)CC2)c1C (centres undefined) | -11.8%
CNC(=O)C(C)(C)NC(=O)c1cc(COc2ccccc2OC)[nH]n1 | 1.6%
CCc1cnc(N)nc1NCCCn1cc(Cl)cn1 | 3.5%
CN(Cc1ccccc1Cl)C(C(=O)O)c1ccc(F)c(CO)c1 (centres undefined) | -46.4%

Structure (SMILES) | cytotoxicity at 10 µM
CN1CCN([C@H]2CCN(C(=O)c3cc(Cl)cn3C)C[C@H]2CCCO)CC1 | 0.174%
CCN(C)S(=O)(=O)N[C@H]1CN(c2ccc(F)cn2)C[C@@H]1C(C)C | 10.8%
COCCN1CCC(CN(C)c2nc3c(s2)c(C)nn3C)CC1 | 0.992%
CCSC(C)C(=O)N1CCC(c2nn(C)c(=O)n2-c2ccccc2)CC1 (centres undefined) | 0.299%
COc1ncc(CN(CCN(C)C)Cc2ccc(C)s2)cn1 | -50.3%
Cc1cccc(C(=O)Nc2ccc(OC3CCN(C)CC3)cc2)c1 | -26.1%
CCCc1noc(CCCC(=O)N2CCCC2c2cnn(C)c2)n1 (centres undefined) | 6.32%
Cc1cn2c(n1)CCC(NC(=O)c1[nH]nc(C)c1Br)C2 (centres undefined) | -17.6%
CCN(Cc1nc2c(cnn2C)c(=O)[nH]1)c1cc(C)cc(C)c1 | -5.83%
O=C(c1ccc(Cl)o1)N1CCCC(c2cc(C(F)(F)F)[nH]n2)C1 (centres undefined) | 2.14%
Cc1noc(C)c1C(=O)NCc1ccnc(OCC(F)(F)F)c1 | -0.421%
c1cnnc(N2CCCC2CNc2ncnc3ccccc23)c1 (centres undefined) | 2.33%
Cn1nc(COc2cncnc2)c2c1CCN(Cc1ccco1)C2 | 9.64%
CC(C)C(=O)N1CCC2(CC1)COCCN2Cc1ccc(F)cc1 | -60.9%
O=C(NCc1cnc2n1CCN(Cc1ccoc1)C2)c1ccno1 | -93%
CCOC1COC2(CCN(C(=O)c3cccc(C)n3)CC2)C1 (centres undefined) | 6.24%
COc1cccc([C@H]2CN(C(C)=O)[C@@H]3CCN(Cc4ccsc4)C[C@H]23)c1 | -9.19%
COc1ccc(CN2C[C@@H]3CN(Cc4cccnc4)CCO[C@@H]3C2)cc1 | 10.3%
CCn1cc2c(n1)CN(Cc1cnn(C)c1)CC2COCC1CC1 (centres undefined) | -80.4%
Cc1cccc(CO[C@@H]2CO[C@@]3(CCN(S(=O)(=O)N(C)C)C3)C2)n1 | 4.14%
CN(C)CCNC(=O)c1cc(-c2cnc(N3CCCC3)nc2)cn1C | 15.7%
c1cncc(N2CCCC3(CN(Cc4cccs4)CCO3)C2)c1 (centres undefined) | 11.5%
CC(C)COC1CC2(CCN(C(=O)Cc3ccccn3)CC2)C1 | -113%
O=C(Nc1cccnc1)[C@H]1C[C@H]2CN(Cc3ccc(F)cc3)C[C@@H]1O2 | -82.9%
O=S(=O)(c1cccc(F)c1)N1C[C@H]2CC[C@@H](C1)N(Cc1ccccc1)C2 | -3.03%

Reference: ChEMBL document CHEMBL4513216, “Probing the Open Global Health Chemical Diversity Library for Multistage-Active Starting Points for Next-Generation Antimalarials” (ACS Infect Dis, 2020)
